Experimental data taken from ChEMBL document CHEMBL1671760, “Pharmacokinetics and pharmacogenomics of once-daily raltegravir and atazanavir in healthy volunteers” (Antimicrob Agents Chemother, 2010).

Legend:
[1] = Cmax in healthy human plasma at 400 mg, po qd coadministered with atazanavir 400 mg, po qd for 1 week by LC-MS/MS analysis
[2] = Drug level in healthy human urine assessed as raltegravir-glucoronide at 400 mg, […] coadministered with atazanavir 400 mg, po qd for 1 week measured at 12 to 24 hrs post dose by LC-MS/MS analysis; format: ADME, organism-based; details: in vivo
In short: (§1)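 Steady state was reached after 1 week of once-daily raltegravir 400 mg with atazanavir 400 mg in healthy adults. All urine was collected over 24 h after the witnessed dose and combined into 2-h pools. Raltegravir and raltegravir-glucuronide were assayed by LC-MS-MS, and amounts excreted were summed for 0–12 h and 12–24 h.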

[3] = tested on: Homo sapiens; experiment: AUC (0 to12 hrs) in healthy human assessed as raltegravir-glucoronide at 400 mg, po Bid for 1 week by LC-MS/MS analysis; format: ADME, organism-based, Plasma; design: dose 400 mg, time < 12 hr, route oral; details: in vivo, 12 h
In short: (§2)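 Healthy volunteers (24–51 y) took raltegravir 400 mg twice daily for 1 week in a crossover with at least 3 days between arms, dosing ≥1 h before or 2 h after food. After a witnessed dose, blood was drawn at 1, 2, 4, 8 and 12 h, with meals from 1 h. Plasma was analysed by LC-MS-MS after acetonitrile precipitation, using noncompartmental linear-trapezoidal AUC and log10-transformed geometric means.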

[4] = Ctau in healthy human plasma at 400 mg, po Bid for 1 week by LC-MS/MS analysis; format: ADME, organism-based; details: read-out: Ctau
In short: as §2

[5] = Renal clearance in healthy human at 400 mg, po Bid for 1 week by LC-MS/MS analysis; format: ADME, organism-based; details: plasma, read-out: CL_renal
In short: (§3)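 Raltegravir 400 mg was given twice daily for 1 week, with 12-h plasma and urine profiles measured by LC-MS-MS. Apparent oral clearance was dose/AUC over the dosing interval. Renal clearance was the amount excreted in urine divided by plasma AUC over the same interval. Fe/F was Ae/(dose/F), with F unknown.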

[6] = AUC (12 to24 hrs) in healthy human at 400 mg, po qd coadministered with atazanavir 400 mg, po qd for 1 week by LC-MS/MS analysis; details: plasma
[7] = Ctau in healthy human plasma at 400 mg, po qd coadministered with atazanavir 400 mg, po qd for 1 week by LC-MS/MS analysis
[8] = Drug level in healthy human urine assessed as raltegravir-glucoronide at 400 mg, po Bid for 1 week measured at 0-12 hrs post dose by LC-MS/MS analysis; format: ADME, organism-based; details: in vivo
In short: (§4)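 Healthy volunteers took raltegravir 400 mg twice daily for 1 week. After the witnessed dose, all urine was collected over 12 h and pooled into 2-h aliquots, then frozen at −70°C. Raltegravir and its glucuronide were measured by LC-MS-MS, and amounts were summed over 0–12 h. Values are geometric means of log10-transformed data.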

[9] = tested on: Homo sapiens; experiment: AUC (0 to tau) in human at 400 mg, po Bid coadministered with atazanavir 400 mg, po qd for 1 week by LC-MS/MS analysis; format: ADME, organism-based, Plasma; details: in vivo, 168 h, in the assay text read “po qd” for “po Bid”
In short: (§5)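 Arm B of a crossover in healthy adults (24–51 y), separated from the other arm by at least 3 days. Subjects took raltegravir 400 mg plus atazanavir 400 mg once daily for 1 week in a semifasted state. Plasma was sampled over 24 h after a witnessed dose. Raltegravir was quantified by LC-MS-MS after acetonitrile protein precipitation, and the glucuronide by negative-mode SRM (m/z 619.1→316.0) with a d3 internal standard. Noncompartmental analysis used the linear trapezoidal rule.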

[10] = tested on: Plasma; experiment: Ctau in healthy human plasma assessed as raltegravir-glucoronide at 400 mg, […] coadministered with atazanavir 400 mg, po qd for 1 week by LC-MS/MS analysis; format: ADME, organism-based; details: in vivo, 168 h
In short: as §5

[11] = Drug level in healthy human urine at 400 mg, po Bid for 1 week measured at 0-12 hrs post dose by LC-MS/MS analysis; format: ADME, organism-based; details: in vivo
In short: as §4

[12] = Apparent total plasma clearance in healthy human at 400 mg, po Bid coadministered with atazanavir 400 mg, po qd for 1 week by LC-MS/MS analysis; format: ADME, organism-based; details: in the assay text read “po qd” for “po Bid”
In short: (§6)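 Once-daily raltegravir 400 mg with atazanavir 400 mg was given for 1 week, with plasma and urine collected over 24 h and assayed by LC-MS-MS. Clearances were computed noncompartmentally: CL/F = dose/AUC(τ), renal CL = urinary amount/plasma AUC over the same interval, and Fe/F = Ae/(dose/F).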

[13] = AUC (0 to tau) in healthy human at 400 mg, po Bid for 1 week by LC-MS/MS analysis; format: ADME, organism-based; details: plasma
In short: as §2

[14] = tested on: Plasma; experiment: Renal clearance in healthy human assessed as raltegravir-glucoronide at 400 mg, po Bid for 1 week by LC-MS/MS analysis; format: ADME, organism-based; details: in vivo, 168 h
In short: as §3

[15] = tested on: Plasma; experiment: Renal clearance in healthy human assessed as raltegravir-glucoronide at […] coadministered with atazanavir 400 mg, po qd for 1 week by LC-MS/MS analysis; format: ADME, organism-based; details: in vivo, 168 h
In short: as §6

[16] = tested on: Plasma; experiment: Cmax in healthy human plasma assessed as raltegravir-glucoronide at 400 mg, […] coadministered with atazanavir 400 mg, po qd for 1 week by LC-MS/MS analysis; format: ADME, organism-based; design: dose 400 mg, route oral; details: in vivo, 168 h
In short: as §5

[17] = Drug level in healthy human urine at 400 mg, po Bid coadministered with atazanavir 400 mg, po qd for 1 week measured at 12 to 24 hrs post dose by LC-MS/MS analysis; format: ADME, organism-based; details: in vivo, in the assay text read “po qd” for “po Bid”
In short: as §1

[18] = Plasma concentration in healthy human at 400 mg, po Bid for 1 week measured 12 hrs post dose by LC-MS/MS analysis; format: ADME, organism-based
In short: as §2

[19] = Cmax in healthy human plasma at 400 mg, po Bid for 1 week by LC-MS/MS analysis; format: ADME, organism-based; design: dose 400 mg, route oral
In short: as §2

[20] = tested on: Plasma; experiment: Plasma concentration in healthy human assessed as raltegravir-glucoronide at 400 mg, po Bid for 1 week measured 12 hrs post dose by LC-MS/MS analysis; format: ADME, organism-based; details: in vivo
In short: as §2

[21] = Plasma concentration in healthy human at 400 mg, po qd coadministered with atazanavir 400 mg, po qd for 1 week measured 12 hrs post dose by LC-MS/MS analysis
[22] = AUC (0 to12 hrs) in healthy human at 400 mg, po qd coadministered with atazanavir 400 mg, po qd for 1 week by LC-MS/MS analysis; details: plasma
[23] = Renal clearance in healthy human at 400 mg, […] coadministered with atazanavir 400 mg, po qd for 1 week by LC-MS/MS analysis; format: ADME, organism-based; details: plasma, read-out: CL_renal
In short: as §6

[24] = Apparent clearance of oral drug in healthy human assessed as drug excreted unchanged at 400 mg, po Bid for 1 week by LC-MS/MS analysis; format: ADME, organism-based; details: in vivo, read-out: Fraction excreted unchanged
In short: as §3

[25] = Apparent clearance of oral drug in healthy human assessed as drug excreted unchanged at 400 mg, po […] coadministered with atazanavir 400 mg, po qd for 1 week by LC-MS/MS analysis; format: ADME, organism-based; details: in vivo, read-out: Fraction excreted unchanged
In short: as §6

[26] = AUC (0 to12 hrs) in healthy human at 400 mg, po Bid for 1 week by LC-MS/MS analysis; format: ADME, organism-based; design: dose 400 mg, time < 12 hr, route oral; details: plasma
In short: as §2

[27] = tested on: Plasma; experiment: Plasma concentration in healthy human assessed as raltegravir-glucoronide at 400 mg, po […] coadministered with atazanavir 400 mg, po qd for 1 week measured 12 hrs post dose by LC-MS/MS analysis; format: ADME, organism-based; details: in vivo
In short: as §5

[28] = Apparent total plasma clearance in healthy human at 400 mg, po Bid for 1 week by LC-MS/MS analysis; format: ADME, organism-based
In short: as §3

[29] = tested on: Homo sapiens; experiment: AUC (12 to 24 hrs) in healthy human assessed as raltegravir-glucoronide at 400 mg, po […] coadministered with atazanavir 400 mg, po qd for 1 week by LC-MS/MS analysis; format: ADME, organism-based, Plasma; design: time 12-24 hr, dose 400 mg, route oral; details: in vivo
In short: as §5

[30] = tested on: Plasma; experiment: Ctau in healthy human plasma assessed as raltegravir-glucoronide at 400 mg, po Bid for 1 week by LC-MS/MS analysis; format: ADME, organism-based; details: in vivo, 168 h
In short: as §2

[31] = Ratio of drug level to raltegravir-glucoronide level in healthy human urine at 400 mg, po Bid for 1 week by LC-MS/MS analysis; format: ADME, organism-based; details: in vivo, 168 h
In short: as §4

[32] = tested on: Plasma; experiment: Cmax in healthy human plasma assessed as raltegravir-glucoronide at 400 mg, po Bid for 1 week by LC-MS/MS analysis; format: ADME, organism-based; design: dose 400 mg, route oral; details: in vivo, 168 h
In short: as §2

[33] = Drug level in healthy human urine assessed as raltegravir-glucoronide at 400 mg, […] coadministered with atazanavir 400 mg, po qd for 1 week measured at 0-12 hrs post dose by LC-MS/MS analysis; format: ADME, organism-based; details: in vivo
In short: as §1

[34] = Ratio of drug level to raltegravir-glucoronide level in healthy human urine at 400 mg, po Bid coadministered with atazanavir 400 mg, po qd for 1 week by LC-MS/MS analysis; format: ADME, organism-based; details: in vivo, 168 h, in the assay text read “po qd” for “po Bid”
In short: as §1

[35] = Drug level in healthy human urine at 400 mg, po Bid coadministered with atazanavir 400 mg, po qd for 1 week measured at 0-12 hrs post dose by LC-MS/MS analysis; format: ADME, organism-based; details: in vivo, in the assay text read “po qd” for “po Bid”
In short: as §1

Cmax [1]: 1400 ng/mL
Drug uptake [2]: 7.03 mg
AUC [3]: 3267 ng·h/mL
concentration at 168 h [4]: 46 ng/mL
CL renal at 168 h [5]: 55 mL/min
AUC [6]: 875 ng·h/mL
concentration at 168 h [7]: 18 ng/mL
Drug uptake [8]: 82.5 mg
AUC [9]: 6080 ng·h/mL
Ctau [10]: 8 ng/mL
Drug uptake [11]: 11.66 mg
CL/F [12]: 1100 mL/min
AUC tau at 168 h [13]: 3530 ng·h/mL
CL_renal [14]: 421 mL/min
CL_renal [15]: 692 mL/min
Cmax [16]: 458 ng/mL
Drug uptake [17]: 0.41 mg
concentration at 12 h [18]: 46 ng/mL
Cmax [19]: 1020 ng/mL
Cp [20]: 45 ng/mL
concentration at 12 h [21]: 69 ng/mL
AUC at 12 h [22]: 4660 ng·h/mL
CL renal at 168 h [23]: 39 mL/min
dose excreted at 168 h [24]: 2.9%
dose excreted at 168 h [25]: 3.5%
AUC at 12 h [26]: 3530 ng·h/mL
Cp [27]: 41 ng/mL
CL/F [28]: 1890 mL/min
AUC [29]: 342 ng·h/mL
Ctau [30]: 45 ng/mL
Ratio [31]: 7.08
Cmax [32]: 799 ng/mL
Drug uptake [33]: 84.51 mg
Ratio [34]: 7.81
Drug uptake [35]: 10.81 mg
Compound: Cc1nnc(C(=O)NC(C)(C)c2nc(C(=O)NCc3ccc(F)cc3)c(O)c(=O)n2C)o1 [RALTEGRAVIR]
